Laboratory results from article PMC7947324 (Pharmacology Research & Perspectives, 2021).
Entries after “also recorded” stand apart in the source; their conditions may differ. One block for each compound: values may come before it.

Tests used:
[1] = tested on: INS‐1 (832/3) cells; assay: INS‐1; assay type: cell-based, rat; details: for effect of antagonist on the PGE2 dose–response (GSIS): 10 µM antagonist, PGE2 1 pM to 50 μM; for effect of antagonist on the sulprostone dose–response (GSIS): sulprostone 1 pM to 50 μM; for reduction of GSIS at high concentration compared with PGE2: 50–100 µM; for concentration from which the agonist reduces GSIS / effect of agonist on GSIS (dose–response): agonist alone; for effect of agonist on GSIS (dose–response): 1 pM to 50 or 100 μM, 16.7 mM glucose
Outline: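 INS‐1 (832/3) cells (passage 35 or below) plated and cultured 72 h before GSIS. Agonists tested from 1 pM to 10, 50 or 100 µM, with or without 20 µM EP3 antagonist or 10 µM other EP antagonists. Insulin measured by in‐house ELISA and expressed relative to 16.7 mM glucose. N = 3–5 independent experiments, mean ± SEM, two‐way ANOVA with Holm–Sidak.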

[2] = tested on: mouse DP2 receptor; details: ref Table 3; cited from earlier work
[3] = tested on: mouse DP2 receptor; assay: Published agonism at mouse DP2 receptor; assay type: biochemical; details: from published pKi values of Table 3
[4] = tested on: INS‐1 (832/3) cells; details: cited from earlier work
[5] = tested on: INS‐1 (832/3) cells; assay: Membrane phospholipid AA and EPA composition of INS‐1; assay type: cell-based, rat; details: 100 μM AA‐enriched medium, 48 h
[6] = tested on: INS‐1 (832/3) cells; assay: Relative gene expression by qPCR in INS‐1; assay type: cell-based, rat; details: for Ptges expression vs. control: 2^ΔΔCt method, AA enrichment alone or 10 ng/ml IL‐1β
[7] = tested on: INS‐1 (832/3) cells; assay: PGE2 production; assay type: cell-based, rat; details: BSA or AA cultured cells, 10 ng/mL IL‐1β or vehicle
[8] = tested on: INS‐1 (832/3) cells; assay: Total insulin content of INS‐1; assay type: cell-based, rat; details: 10 ng/ml, regardless of fatty acid treatment
Outline: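 Cells at 70% confluence were cultured 48 h in medium with 1% fatty acid‐free BSA, with or without 100 μM AA, then 24 h with vehicle or 10 ng/ml IL‐1β. Assay groups were 1.7 mM glucose, 16.7 mM glucose, 16.7 mM + 10 nM agonist, and 16.7 mM + 20 µM EP3 antagonist. Secreted insulin was given as percent of content; content and secretion by in‐house ELISA. N = 3–4, mean ± SEM, two‐way ANOVA with Holm–Sidak.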

[9] = tested on: rat EP3 receptor; details: cited from earlier work
[10] = tested on: rat EP1 receptor; details: cited from earlier work

Compound: CCCCc1nn(-c2ccccc2C(F)(F)F)c(=O)n1Cc1ccc(-c2ccccc2S(=O)(=O)NC(=O)c2sccc2C)cc1 [L161,982]
effect of antagonist on the PGE2 dose–response (GSIS) [1]: excluded from mediating the effect of PGE2 on GSIS
effect of antagonist on the sulprostone dose–response (GSIS) ([1]; 10 μM antagonist): neither SC51089, AH2384B, SC19220, nor L161,982 affecting the sulprostone dose–response

Compound: SC51089
effect of antagonist on the PGE2 dose–response (GSIS) [1]: neither of two EP1 antagonists, SC19220 or SC51089, affect the PGE2 dose–response
effect of antagonist on the iloprost dose–response curve (GSIS) ([1]; 10 μM antagonist, iloprost 1 pM to 100 μM): no effect
effect of antagonist on the sulprostone dose–response (GSIS) ([1]; 10 μM antagonist): neither SC51089, AH2384B, SC19220, nor L161,982 affecting the sulprostone dose–response

Compound: CCC#CC[C@H](C)[C@H](O)C#C[C@@H]1[C@H]2C/C(=C/COCC(=O)O)C[C@H]2C[C@H]1O [Cicaprost, cicaprost]
reduction of GSIS at high concentration compared with PGE2 [1]: nearly reaching the maximal potency of PGE2
concentration from which the agonist reduces GSIS [1]: 1 µM

Compound: O=C(O)CC/C=C\CC[C@H]1[C@H](N2CCOCC2)C(=O)C[C@H]1OCc1ccc(-c2ccccc2)cc1 [AH2384B]
effect of antagonist on the PGE2 dose–response (GSIS) [1]: excluded from mediating the effect of PGE2 on GSIS
effect of antagonist on the sulprostone dose–response (GSIS) ([1]; 10 μM antagonist): neither SC51089, AH2384B, SC19220, nor L161,982 affecting the sulprostone dose–response

reduced potency at DP2 as compared to EP3 [3]: ~ 3000 fold
Compound: CCCCC[C@H](O)/C=C/[C@H]1[C@H](O)CC(=O)[C@@H]1C/C=C\CCCC(=O)O [PGE2]
agonist type at mouse DP2 receptor [2]: full agonist
potentiation of GSIS ([1]; 10 nM, AA‐enriched cells pretreated with IL‐1β): approximately twofold
effect on GSIS ([1]; 10 nM, IL‐1β‐treated control (BSA) cells): no further inhibitory effect
effect on GSIS ([1]; 10 nM, cells without IL‐1β, with or without AA enrichment): blunts INS‐1 (832/3) GSIS regardless of AA enrichment
effect of agonist on GSIS (dose–response) [1]: reduces INS‐1 (832/3) GSIS in a dose‐dependent manner; also recorded: significantly reduce INS‐1 cell GSIS
maximal reduction in GSIS ([1]; maximal potency): ~ 60%

Compound: CCCCC[C@H](O)/C=C/[C@@H]1[C@@H](C/C=C\CCCC(=O)O)[C@@H](O)C[C@H]1O [PGF2α]
reduction of GSIS at high concentration compared with PGE2 [1]: nearly reaching the maximal potency of PGE2
concentration from which the agonist reduces GSIS [1]: 1 µM

Compound: PF‐04418948
effect of antagonist on the PGE2 dose–response (GSIS) [1]: no effect

increase of the IC50 for PGE2 (reduction of GSIS) by antagonist ([1]; PGE2 1 pM to 10 μM with and without 20 μM L798,106): over 100 fold
Compound: COc1ccc(Br)cc1S(=O)(=O)NC(=O)/C=C/c1ccccc1Cc1ccc2ccccc2c1 [L798,106]
effect of antagonist on GSIS reduced by PGD2, PGF2α, cicaprost or U‐46619 ([1]; 20 μM L798,106): fully restores INS‐1 (832/3) GSIS
increase in GSIS vs. 16.7 mM glucose alone ([1]; 20 µM, AA enrichment and 10 ng/ml IL‐1β pretreatment): ~ 30%
effect of antagonist alone on GSIS ([1]; 20 µM, no IL‐1β treatment, control and AA‐enriched cells): no potentiating effect; also recorded: unaffected

Compound: CC(=O)NNC(=O)N1Cc2ccccc2Oc2ccc(Cl)cc21 [SC19220]
effect of antagonist on the PGE2 dose–response (GSIS) [1]: neither of two EP1 antagonists, SC19220 or SC51089, affect the PGE2 dose–response
effect of antagonist on the sulprostone dose–response (GSIS) ([1]; 10 μM antagonist): neither SC51089, AH2384B, SC19220, nor L161,982 affecting the sulprostone dose–response

Compound: CCCCC[C@H](O)/C=C/[C@H]1[C@H](O)CC(=O)[C@@H]1CCCCCCC(=O)O [PGE 1]
effect on INS‐1 cell GSIS [4]: significantly reduce INS‐1 cell GSIS

Compound: COc1ccc2c(c1)c(CC(=O)O)c(C)n2C(=O)c1ccc(Cl)cc1 [Indomethacin, indomethacin]
effect of agonist on GSIS (dose–response) [1]: no significant effect
effect of agonist on GSIS (dose–response) ([1]; listed as indomethacin): no effect on GSIS

Compound: CCCCC/C=C\C/C=C\C/C=C\C/C=C\CCCC(=O)O [AA, arachidonic acid]
AA abundance in membrane phospholipids vs controls [5]: 4 fold
AA:EPA ratio vs controls [5]: 25 fold
Ptges expression vs. control [6]: ~ 3.5 fold

Compound: CS(=O)(=O)NC(=O)CCC/C=C\C[C@H]1C(=O)C[C@@H](O)[C@@H]1/C=C/[C@@H](O)COc1ccccc1 [Sulprostone, sulprostone]
effect of agonist on GSIS (dose–response) [1]: nearly identical results as with PGE2; also recorded: significantly reduce INS‐1 cell GSIS

Compound: CCCCC[C@H](O)/C=C/[C@H]1C(=O)C[C@H](O)[C@@H]1C/C=C\CCCC(=O)O [PGD2]
reduction of GSIS at high concentration compared with PGE2 [1]: nearly reaching the maximal potency of PGE2
concentration from which the agonist reduces GSIS [1]: 1 µM

Compound: IL‐1β: Interleukin‐1β, cytokine used at 10 ng/ml to mimic the diabetic state and induce PGE2 production
substrate‐dependent PGE2 production [7]: only induced with IL‐1β treatment
Ptger1 expression ([6]; 10 ng/ml IL‐1β): unaffected
Ptger3 expression upregulation ([6]; 10 ng/ml IL‐1β): ~ 6 fold
Ptger4 expression upregulation ([6]; 10 ng/ml IL‐1β): ~ 10 fold
Ptges2 expression induction ([6]; 10 ng/ml IL‐1β): ~ 2 fold
Ptges3 expression induction ([6]; 10 ng/ml IL‐1β): ~ 2.5 fold
Ptgs1 expression induction ([6]; 10 ng/ml IL‐1β): 2–4 fold
Ptgs2 expression induction ([6]; 10 ng/ml IL‐1β): ~ 10 fold
Ptges expression vs. control [6]: ~ 100 fold
reduction of insulin content [8]: ~50%

Compound: CC/C=C\C[C@H](O)/C=C/[C@H]1[C@H](O)CC(=O)[C@@H]1C/C=C\CCCC(=O)O [PGE3]
effect on INS‐1 cell GSIS [4]: significantly reduce INS‐1 cell GSIS

Compound: CC#CCC(C)[C@H](O)/C=C/[C@@H]1[C@H]2C/C(=C/CCCC(=O)O)C[C@H]2C[C@H]1O (stereo partly drawn) [Iloprost, iloprost]
agonist type at rat EP3 receptor [9]: full agonist
effect of agonist on GSIS (dose–response) [1]: dose‐dependently reduces GSIS; also recorded: significantly reduce INS‐1 cell GSIS
agonist type at rat EP1 receptor [10]: only a partial agonist
